In test [1] the test system is chymotrypsin-like activity of human 20S proteasome. The format is biochemical. The conditions noted are these: for Proteasome activation (in words): chymotrypsin-like activity, absence of PA28. An outline of the steps: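 Without PA28, proteasome was exposed to test compound. Chymotrypsin-like activity was followed by cleavage of the fluorogenic substrate Suc-LLVY-AMC, read in relative fluorescence units against a proteasome-plus-substrate background. EC50 was the concentration raising activity to 50% of its maximum level. Values are mean ± SD of three independent experiments.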

In test [2] the test system is proteasome. As to conditions: cited from earlier work.
Test [3] concerns PA28-activated proteasome inhibited by Aβ1-42. Put plainly: Antagonism of Aβ1-42 inhibition of PA28-activated proteasome by compound 2. It counts as biochemical. As to conditions: compound 2 at 14, 28, 56 μM; Aβ1-42 10 μg/ml; PA28 1.8 μg/ml.
Test [4] relates to chymotrypsin-like proteasome activity (20S proteasome + PA28). In words: Inhibition of chymotrypsin-like proteasome activity in the presence of PA28. It counts as biochemical, human. An outline of the steps: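 The proteasome was activated by the cellular activator PA28 and then exposed to test compound. Chymotrypsin-like activity was read by Suc-LLVY-AMC fluorescence, with proteasome plus substrate as background. IC50 was the concentration inhibiting PA28-present chymotrypsin-like activity by 50%. Values are mean ± SD of three independent experiments.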

In test [5] the test system is proteasome. As to conditions: cited from earlier work. This is another data set of the same source.
Test [6] relates to proteasome. The conditions noted are these: cited from earlier work. The source holds these as a separate data set.
The target in test [7] is PA28-activated proteasome. Put plainly: Inhibition of PA28-activated proteasome by Aβ1-42. It counts as biochemical. As to conditions: PA28 1.8 μg/ml.

“Also recorded” adds a separate entry of the source.

`COC(=O)CC[C@@H](C)[C@H]1CC[C@H]2[C@@H]3CC[C@@H]4C[C@H](OC(=O)CCCCCC(=O)O)CC[C@]4(C)[C@H]3CC[C@]12C` [Compound 2, 3α-O-pimeloyl-lithocholic acid methyl ester]: the “Proteasome activation (in words)” value in test [1] is on record as “active in proteasome activation”. Besides, the “Proteasome inhibition in previous study (in words)” value in the test on proteasome [2] was “inactive in proteasome inhibition”. The “Antagonism of Aβ1-42-mediated proteasome inhibition (in words)” value in test [3] was “antagonized the Aβ1-42-mediated proteasome inhibition in a dose dependent manner; also recorded: potently antagonized; also recorded: completely reverse”.

Regarding `CCOC(=O)CC[C@@H](C)[C@H]1CC[C@H]2[C@@H]3CC[C@@H]4C[C@H](OC(=O)CCCCCC(=O)O)CC[C@]4(C)[C@H]3CC[C@]12C` [Compound 3], in test [1], the “Proteasome activation (in words)” value is reported as “completely abrogated the proteasome activation activity”.

`CNC(=O)CC[C@@H](C)[C@H]1CC[C@H]2[C@@H]3CC[C@@H]4C[C@H](OC(=O)CCCCCC(=O)O)CC[C@]4(C)[C@H]3CC[C@]12C` [Compound 4]: the “Proteasome activation (in words)” value in test [1] is listed as “completely abrogated the proteasome activation activity”.

For `COC(=O)CC[C@@H](C)[C@H]1CC[C@H]2[C@@H]3CC[C@@H]4C[C@@H](OC(=O)CCCCCC(=O)O)CC[C@]4(C)[C@H]3CC[C@]12C` [Compound 5], the “Proteasome activation (in words)” value in test [1] is listed as “did not activate the proteasome”. Moreover, in test [4], the “Proteasome inhibition (in words)” value is given as “inhibited the proteasome”.

Consider `COC(=O)CC[C@@H](C)[C@H]1CC[C@H]2[C@@H]3CC[C@@H]4C[C@H](NC(=O)CCCCCC(=O)O)CC[C@]4(C)[C@H]3CC[C@]12C` [Compound 6], for which the “Increase of proteasome activation activity relative to compound 2” value in test [1] (C3 amide versus C3 ester) is recorded as “approximately two-fold”.

In the case of `COC(=O)CC[C@@H](C)[C@H]1CC[C@H]2[C@@H]3CC[C@@H]4C[C@@H](NC(=O)CCCCCC(=O)O)CC[C@]4(C)[C@H]3CC[C@]12C` [Compound 7], the “Proteasome activation (in words)” value in test [1] is “did not activate the proteasome”. Moreover, the “Proteasome inhibition (in words)” value in test [4] is “inhibited the proteasome”.

For `COC(=O)CC[C@@H](C)[C@H]1CC[C@H]2[C@@H]3CC[C@@H]4C[C@@H](N)CC[C@]4(C)[C@H]3CC[C@]12C` [Compound 9, 3-β-amino-lithocholic acid methyl ester], in test [1], the “Proteasome activation (in words)” value was “did not activate the proteasome”. Besides, the “Proteasome inhibition (in words)” value in test [4] is recorded as “inhibited the proteasome”.

Take `C[C@H](CCC(=O)O)[C@H]1CC[C@H]2[C@@H]3CC[C@@H]4C[C@H](O)CC[C@]4(C)[C@H]3CC[C@]12C` [Lithocholic acid, lithocholic acid, reference compound]: the “Proteasome activation (in words)” value in test [1] is reported as “did not activate the proteasome”. The “Proteasome inhibition (in words)” value in test [4] is “weak proteasome inhibitor”.

Take `C/C=C1/[C@H](O[C@@H]2O[C@H](CO)[C@@H](O)[C@H](O)[C@H]2O)OC=C(C(=O)OC)[C@H]1CC(=O)OCCc1ccc(O)c(O)c1` [Oleuropein, reference compound]: the “Proteasome activation (in words)” value in test [1] is reported as “did not show any significant activity; also recorded: did not activate the proteasome”. Also, the “Proteasome activation over background proteasome activity” value with proteasome [5] (absence of cellular proteasome activators) is given as “approximately 1.5 fold”. The “Concentration reported to enhance proteasome activities in vitro” value in the test with proteasome [5] is 0.5 µg/mL.

`CCCCCCCCCCCCOS(=O)(=O)[O-].[Na+]` [SDS]: in the test with proteasome [5], the “Concentration reported for proteasome activation” value is on record as 0.05%.

With `CN(C)c1ccc2nc3ccc(=[N+](C)C)cc-3sc2c1` [methylene blue], in the test on proteasome [6], the “Enhancement of proteasome activity (in words)” value was “slightly enhance proteasome activity”.

For “Aβ1-42: amyloid beta peptide 1-42, the likely pathogenic form of Aβ”, in test [7], the “Inhibition of PA28-activated proteasome (in words)” value is “inhibited the proteasome in a dose dependent manner”.

Consider polylysine, for which the “Concentration reported for proteasome activation” value in the test with proteasome [5] is 1 mg/mL.

The values are drawn from article PMC3544189 (ACS medicinal chemistry letters, 2012).
